# Compound activity from PubChem BioAssay.
# S1P1 ag pot: S1P1 agonists and agonism potentiators, primary screen, cell-based, primary and confirmation screens, CRE-bla reporter; activation, % at 9.5 µM; AID 449, 2006; Sphingosine 1-phosphate receptor 1 (Homo sapiens), P21453; 56,000 tested, 0.57% active; S1P1 CRE-bla cells, forskolin, beta-lactamase FRET, potentiator mode; S1P1 agonist co-added at EC20, 2 nM; 100% = saturating reference agonist, 0% = basal;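 active means activation above a cutoff set at the mean activation of all tested compounds plus 3 SD, cut at about 54% in these data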;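 further: forskolin at 4 µM as EC80 and the EC20 agonist is SEW2871; 100% = SEW2871 at its EC100 plus forskolin at EC80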
# M1 antag: antagonists of rat M1 muscarinic receptor. Muscarinic acetylcholine receptor M1 (Rattus norvegicus), P08482. CHO-M1 cells, Fluo-4 calcium, ACh EC80 antagonist mode; hits give low values. B-score at 10 µM. 64,000 tested, 3.4% active;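 active means calcium fluorescence response, raw or row-and-column corrected B-score, differing from the plate sample mean either way at a set confidence level, mostly lower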
# D1 allo mod: D1 CRE-luciferase signal change, two-sided – cell-based, HEK293 D1, dopamine EC30, D1 allosteric modulator project, primary screen; dopamine EC30 potentiation; actives deviate in either direction; AID 641, 2007; 58,000 tested, 5.9% active; B-score at 10 µM; D(1A) dopamine receptor (Homo sapiens), P21728;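 active means luminescence count or its row- and column-corrected plate score outside the 99.7% band of the plate's sample wells, on either side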
# Target sequence (P21728 whole entry, looked up): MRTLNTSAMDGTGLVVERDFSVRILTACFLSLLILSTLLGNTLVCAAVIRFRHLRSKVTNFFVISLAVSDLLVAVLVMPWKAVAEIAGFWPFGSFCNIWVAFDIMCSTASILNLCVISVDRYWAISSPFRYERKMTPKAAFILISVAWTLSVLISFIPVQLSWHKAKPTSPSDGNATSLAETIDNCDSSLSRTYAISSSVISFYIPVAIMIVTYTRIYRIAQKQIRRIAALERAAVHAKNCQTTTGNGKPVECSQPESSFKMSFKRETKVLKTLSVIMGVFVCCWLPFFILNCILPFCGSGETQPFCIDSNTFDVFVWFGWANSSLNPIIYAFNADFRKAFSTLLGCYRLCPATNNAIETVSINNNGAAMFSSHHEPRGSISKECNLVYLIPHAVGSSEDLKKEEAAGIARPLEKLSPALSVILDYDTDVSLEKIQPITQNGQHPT
# S1P3 agonist: human S1P3 receptor agonists, primary screen, cell-based, primary and confirmation, NFAT-BLA reporter | AID 373, 2006 | activation, % at 4.5 µM | S1P3 NFAT-BLA reporter cells, agonism, FRET ratio; relative to 1 µM S1P, basal subtracted | 60,000 tested, 0.1% active | Sphingosine 1-phosphate receptor 3 (Homo sapiens), Q99500;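 active means activation above the screen-wide mean plus 3 SD, cut at about 4.5% in these data, passing the limit was not always enough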
#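 Assay system: CHO cells stably expressing human S1P3, Gα16 and NFAT-β-lactamase reporter. Timing: overnight plating, 4 h compound 37 °C, 2 h substrate RT. Signal: β-lactamase FRET emission ratio 460/535 nm. Measure: percent activation versus median 1 µM S1P response, basal-subtracted, per plate. Repeats: primary screen single test, confirmation screen in triplicate.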
# M1 ag: M1 muscarinic receptor agonists, primary screen, CHO-M1 cells, Fluo-4 calcium, agonist mode; B-score at 10 µM; AID 626, 2007; 64,000 tested, 3% active; Muscarinic acetylcholine receptor M1; Fluo-4 calcium fluorescence; hits give high values;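 active means fluorescence rise, raw or as B-score row- and column-corrected plate score, outside the 99.7% band of its plate's samples, either direction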
# M1 antag confirm: rat M1 muscarinic receptor antagonists, confirmation, CHO cells, Fluo-4 calcium, duplicate. shares compounds with M1 antag. ACh EC80 antagonism; hits give low values. calcium response (max-min fluorescence) at 10 µM. 1,700 tested, 43% active. AID 677, 2007;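 active means calcium response below the same-plate mean of wells given acetylcholine alone at its 80%-effect dose, minus 3 SD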;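 further: raw fluorescence intensity difference in arbitrary instrument units and not normalized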
# mGluR4 antag: human mGluR4 response to M1 antagonist hits, M1 allosteric modulator project, cell-based, antagonist mode, secondary assay 1 | 1,700 tested, 0.9% active | fluorescence response (max-min) at 10 µM | shares compounds with M1 antag | CHO-mGluR4 calcium flux, Fluo-4 fluorescence, glutamate EC80; hits give low values;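 active means fluorescence response below the plate's average for near-maximal glutamate wells, less 3 SD of those wells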;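 further: raw unnormalized fluorescence span taken in the window right after glutamate addition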
# * = called active by the depositor; · = not tested or not shown. The list is not random: actives were taken first. Their share in the collection is about 11%.
SMILES,S1P1 ag pot,M1 antag,D1 allo mod,S1P3 agonist,M1 ag,M1 antag confirm,mGluR4 antag
COc1ccc(OCC(=O)Nc2ccc(C)cc2)cc1,-15,-14*,-0.55,0,-1,516,216
COc1ccc(CCn2c(SCC(=O)Nc3cc(C)on3)nc3ccsc3c2=O)cc1OC,·,-1.7*,-0.44,·,2.9,596,212
CCOCCCNc1nc(=S)[nH]c2cc(OC)c(OC)cc12,-6,-2.9*,-0.69,-1,-0.34,550,206
CCc1nc(Nc2ccncc2)c2oc3ccccc3c2n1,6,-2.4*,-0.00093,-1,-0.59,441*,242
COc1ccc(-n2c(SCCC#N)nnc2-c2cc(Cl)ccc2OC)cc1Cl,6,-0.012,1.9,0,0.1,·,·
Cc1ccc(Cn2c(C(=O)NCCCN3CCOCC3)cc3sccc32)cc1,8,-3.2*,-0.34,0,-0.57,510*,267
CN1CCN(c2nc(NCCOC34CC5CC(CC(C5)C3)C4)nc(OCC(F)(F)F)n2)CC1,4,-6.2*,-0.3,-1,-1.1,484*,190
O=C(CCSc1nnnn1-c1ccccc1)N1CCOCC1,·,0.24,0.77,·,-0.94,·,·
Clc1cccc2sc(N3CCCCC3)nc12,-25,-0.72,0.62,0,1.5,·,·
CCCCCn1c(CN2CCN(c3cc(Cl)ccc3C)CC2)nc2c1c(=O)[nH]c(=O)n2C,-27,0.61,1.6,0,0.4,·,·
CCCn1c(CNc2ccc(Br)cc2)nc2ccccc21,54,-1.5,0.18,-1,-1.7,·,·
COc1cc(-c2nnc3sc(-c4cccnc4)nn23)cc(OC)c1OC,-19,-0.59,1.5,-1,0.99,·,·
CN1CCN(C(=O)CN(Cc2ccc(Cl)cc2)S(C)(=O)=O)CC1,28,-2.5*,-0.13,0,0.58,538,211
CCOc1cc(C)nc(N2CCN(C3CCCCC3)CC2)n1,-12,-3.3*,-0.26,0,0.18,444*,253
CC1=C(C(=O)OC(C)C)C(c2c(O)ccc3ccccc23)NC(=O)N1 (stereo not given),-8,-0.84,0.96,-1,-0.18,·,·
Cc1ccc2nc(N3CCOCC3)c3nncn3c2c1,-38,-0.21,0.89,0,0.65,·,·
Cc1sc2nc3ccc(N4CCCCC4)nn3c(=O)c2c1C,-69,-2.3*,1.8,0,3,619,222
CN(C)c1nc2ccc(OCCN3CCCCC3)cc2s1,·,-3*,-3.4*,0,-0.28,408*,216
CC(=O)N(Cc1ccccc1)c1ccc(C(=O)O)cc1,6,-2*,·,-3,-0.26,16*,232
Cc1ccc(CNC(=O)CN(C)S(=O)(=O)c2cccc3nsnc23)cc1,-22,0.57,-0.021,-1,-0.053,·,·
Cc1nc2sc(C(c3ccc(F)cc3)N3CCN(C(=O)c4ccco4)CC3)c(O)n2n1 (stereo not given),5,·,1.6,1,·,·,·
O=C(Nc1cccc(F)c1)C1C2C=CC3(CN(CCCN4CCOCC4)C(=O)C13)O2 (stereo not given),-5,-0.11,-0.5,0,-0.61,·,·
Cc1c(C(=O)OCC(=O)c2c(N)n(CC(C)C)c(=O)n(C)c2=O)oc2ccccc12,27,·,·,0,·,·,·
COCCCNC(=O)CN(c1ccc(OC)cc1)S(=O)(=O)c1ccc(NC(C)=O)cc1,·,-1.1,-0.35,·,-2,·,·
O=C(NCC1CCCO1)c1c(O)c2c([nH]c1=O)CCCC2 (stereo not given),-2,-3.6*,1.2,0,0.28,555,245
SMILES,S1P1 ag pot,M1 antag,D1 allo mod,S1P3 agonist,M1 ag,M1 antag confirm,mGluR4 antag
CCc1nc(SCc2ccc(C(=O)OC)o2)c2c(=O)n(C)c(=O)n(C)c2n1,-8,-6.7*,3.8,0,-1,280*,226
Cc1ccc(-c2nc(CS(=O)CC(=O)NC3CCC(C)CC3)c(C)o2)cc1 (stereo not given),-3,0.28,0.096,-1,-1.3,·,·
CCOC(=O)C1CCN(c2nc3cc(OC)ccc3cc2C#N)CC1,1,-0.47,-0.035,0,0.61,·,·
Cc1ccccc1OCC(=O)OC(C)CN1CCN(C)CC1 (stereo not given),3,-5.5*,-0.035,0,0.32,641,246
CCCc1nc(SCc2ccccn2)c2c(=O)n(C)c(=O)n(C)c2n1,-18,-1.4*,·,-1,-1.1,405*,204
CCC(C)NS(=O)(=O)c1cccs1 (stereo not given),·,-3.4*,0.9,0,0.89,644,261
CCCCOc1ccc(NC2=NC3(CCCCC3)N=C(N)N2)cc1,-17,-2.3*,-3.2,0,-0.83,458,182
CCOC(=O)N1CCN(CCC(=O)Nc2ccc(OC(F)(F)F)cc2)CC1,-20,-1.5,-0.49,-1,0.44,·,·
O=C(C1CCCCC1)N(CCN1CCCC1)c1nc2ccccc2s1,-7,-2.3*,-1.6,0,-0.55,718,207
CC(OC(=O)C1CCN(S(=O)(=O)c2ccccc2)CC1)C(=O)Nc1ncc(Cl)cc1Cl (stereo not given),27,-1.3*,-0.51,1,-1.7,668,250
CCn1c(C(=O)NCCCN2CCc3ccccc3C2)cc2sccc21,0,-3.6*,·,-1,0.17,492*,233
Cc1cccc(OCc2nnc(SCc3cc(=O)n4cc(Br)ccc4n3)o2)c1,-5,-3*,0.014,-3,2,564,233
CCCCSc1nc(C)c(CC(=O)O)c(=O)[nH]1,10,0.081,-0.09,-1,0.51,·,·
CCCS(=O)(=O)N1CCC(C(=O)NCCCOCC)CC1,-37,0.012,-0.43,0,1.7,·,·
Cn1cnnc1SCC(=O)c1ccc2c(c1)CCCC2,·,0.48,0.011,0,-1.1,·,·
COC(=O)c1oc2c(c1C)C1(CCC2)SCCS1,-3,-6.8*,1.8,0,1.2,259*,183
Cc1csc(NC(=O)CSc2ncnc3c2cnn3-c2ccccc2Cl)n1,48,-2.7*,-2.1,-1,3.9,501,184
CCc1nc(N[C@@H](Cc2c[nH]c3ccccc23)C(=O)O)c2oc3ccccc3c2n1,5,0.2,1.3,-1,0.4,·,·
CC(=O)c1ccc(NC(=O)CCn2c(=O)oc3ccccc32)cc1,-16,0.97,-0.8,-1,0.12,·,·
